T cruzi inh: inhibitors of intracellular T. cruzi growth, primary screen, luminescence, NIH3T3 host cells; T. cruzi beta-gal in NIH3T3, 90 h; inhibition, % (test concentration not listed); 300,000 tested, 1.4% active;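 active = mean inhibition across valid replicates above about 55%, limit read from the data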;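 note: signal also drops with host cell toxicity which is not excluded here; higher percent means less beta-gal luminescence so fewer parasites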
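Read-out: Parasite load inhibition, % | Test system: Mouse NIH/3T3 fibroblasts infected with β-gal-expressing T. cruzi Tulahuen C4 | Amount: 5,000 cells/well | Medium: DMEM, 2% fetal bovine serum | Signal: GalScreen β-gal luminescence, detergent lysis, 60 min | Timing: 3 h attach, ≥90 h co-culture | Also added: Tulahuen C4 trypomastigotes, 5000/well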
MEKK3 PB1 HTS: modulators of MEKK3-MEK5 PB1 binding, primary screen, biochemical, wildtype MEKK3, multiplex bead flow cytometry, Alexa488-MEK5. bead-based flow cytometry, Alexa488-MEK5 binding to MEKK3; actives lie on both sides; 0 = blocked by unlabeled MEK5, 100 = vehicle. binding response (% of control), % at 10 µM. AID 1529, 2009. 290,000 tested, 1.4% active. Mitogen-activated protein kinase kinase kinase 3 (Homo sapiens), Q99759;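 active = binding response more than 3 SD above or below the average of its plate-row segment, actives on both sides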;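 note: Alexa488 bead fluorescence after subtracting the streptavidin-only scavenger bead signal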
Target sequence (Q99759 whole entry, looked up): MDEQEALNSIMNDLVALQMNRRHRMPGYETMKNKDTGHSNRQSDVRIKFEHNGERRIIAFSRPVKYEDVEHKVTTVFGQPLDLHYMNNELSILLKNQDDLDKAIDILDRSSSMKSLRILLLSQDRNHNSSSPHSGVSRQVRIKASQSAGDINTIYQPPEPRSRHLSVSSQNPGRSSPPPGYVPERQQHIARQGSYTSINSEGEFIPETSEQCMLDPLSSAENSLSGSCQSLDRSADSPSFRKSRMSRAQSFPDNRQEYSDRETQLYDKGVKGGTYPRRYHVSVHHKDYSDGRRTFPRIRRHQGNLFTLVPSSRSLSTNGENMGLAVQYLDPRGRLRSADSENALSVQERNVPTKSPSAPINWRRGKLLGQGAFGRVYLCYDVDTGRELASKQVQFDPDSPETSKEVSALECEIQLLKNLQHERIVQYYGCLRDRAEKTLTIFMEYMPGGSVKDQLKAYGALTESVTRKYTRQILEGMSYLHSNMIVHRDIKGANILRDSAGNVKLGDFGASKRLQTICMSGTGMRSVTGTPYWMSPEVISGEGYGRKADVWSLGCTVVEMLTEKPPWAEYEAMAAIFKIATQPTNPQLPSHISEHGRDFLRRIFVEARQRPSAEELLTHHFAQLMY
MEKK2wt PB1 HTS: modulators of MEK5 binding to wildtype MEKK2, primary screen, biochemical, multiplex bead flow cytometry, Alexa488-MEK5; Alexa488-MEK5 binding to MEKK2 WT; actives lie on both sides; binding response (% of control), % at 10 µM; 290,000 tested, 1.1% active; AID 1531, 2009; in the data active = binding response below about 67% or above about 130%
NS3 helicase inh: inhibitors of HCV NS3 helicase, primary screen, biochemical, Cy5 molecular beacon fluorescence | AID 1800, 2009 | NS3 helicase DNA unwinding | 290,000 tested, 0.56% active | inhibition, % at 10.9 µM;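 active = inhibition above the mean of all tested compounds plus 3 SD, set per campaign, cut at about 35% in these data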
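test system = hepatitis C virus NS3 helicase domain fragment enzyme | reagent = annealed dual-labelled DNA beacon duplex, ATP-started | times = 1 h at 25 °C | detection = Cy5 fluorescence, 0 and 60 min reads | read-out basis = percent inhibition from t60/t0 fluorescence ratio | control set = DMSO and thioflavine S | replication = one well per compound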
MEKK2mut PB1 HTS: MEK5 binding signal on mutant MEKK2 PB1, primary screen, biochemical, multiplex bead flow cytometry, Alexa488-MEK5; Alexa488-MEK5 binding to MEKK2 mutant; percent response, % at 10 µM; 290,000 tested, 0.35% active; AID 1530, 2009; in the data active = percent response above about 24%, passing the limit was not always enough
DNA FID counter: compounds displacing fluorescent DNA intercalator, primary screen, artefact control for HCV NS3 helicase inhibitor project, biochemical, FID fluorescence | DNA fluorescent intercalator displacement | inhibition, % at 7.9 µM | AID 1845, 2009 | 290,000 tested, 0.17% active; in the data active = inhibition above about 37%;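 note: higher means more ethidium bromide displaced from hairpin DNA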
MEKK2wt confirm: modulators of MEK5 binding to wildtype MEKK2, confirmation, biochemical, single concentration, multiplex bead flow cytometry | Alexa488-MEK5 binding to MEKK2 WT; actives lie on both sides | binding response (% of control), % at 10 µM | shares compounds with MEKK3 PB1 HTS | 5,900 tested, 2.4% active; in the data active = binding response below about 16% or above about 210%; inactive = in between
MEKK2mut confirm: mutant MEKK2 PB1-MEK5 binding signal retest – biochemical, single concentration, multiplex bead flow cytometry, confirmation; shares compounds with MEKK3 PB1 HTS; percent response, % at 10 µM; Alexa488-MEK5 binding to MEKK2 mutant; AID 1893, 2009; 5,900 tested, 2% active; in the data active = percent response mostly above about 71%, no sharp cut-off; inactive = mostly below about 38%;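 note: higher means compound restores mutant binding toward wildtype level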
MEKK3 confirm: MEKK3 wild-type PB1 binding to MEK5, inhibitors, confirmation, biochemical, bead multiplex flow cytometry, single concentration, wildtype | shares compounds with MEKK3 PB1 HTS | Alexa488-MEK5 binding to MEKK3; stronger effect = lower value | binding response (% of control), % at 10 µM | 5,900 tested, 1.8% active;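 active = binding response below 72% of control, or above a set upper limit, though filed actives all read lower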
Each line names hits and unclear results; the compound was inactive in the other large screens (follow-up assays come after a bar, where shown); [ ] = dose if it differs, or a comment. An excerpt weighted towards active compounds, which were near 4.1% of everything screened.

Cc1ccccc1OCC(=O)Nc1ccc(C(=O)Nc2ccccc2C(=O)O)cc1	none
OCCN(CCO)CC(O)COc1ccc(C23CC4CC(CC(C4)C2)C3)cc1 (stereo unspecified)	MEKK3 PB1 HTS 132 | MEKK2wt confirm inactive | MEKK2mut confirm inactive | MEKK3 confirm inactive
Cc1ccc(C)n1-c1ccc(-c2ccnc(N)n2)cc1	MEKK3 PB1 HTS 147.0 (no result: T cruzi inh) | MEKK2wt confirm inactive | MEKK2mut confirm inactive | MEKK3 confirm inactive
O=C(NNC(=O)c1cc2cc(Br)ccc2oc1=O)c1ccc(O)cc1	none
Clc1ccc(-n2cnnn2)cc1	none
O=C(NCCCN1CCCC1=O)c1ccc(Cl)c(Cl)c1	none
N/C(=N\N=C/c1ccc(Br)cc1)N/N=C\c1ccc(Br)cc1	MEKK2wt PB1 HTS 215.0, MEKK2mut PB1 HTS 102.0 | MEKK2wt confirm inactive | MEKK2mut confirm inactive | MEKK3 confirm inactive
O=C(c1ccccc1)c1ccc(OCC(O)CN2CCCCC2)cc1 (stereo unspecified)	none
CC1=CC2=NC(=O)CC(C)(C(=O)N(CC(=O)NC3CCCC3)c3cc(C)cc(C)c3)N2C=C1 (stereo unspecified)	MEKK3 PB1 HTS 150 | MEKK2wt confirm inactive | MEKK2mut confirm inactive | MEKK3 confirm inactive
Cc1ccc(OCC(=O)Nc2ccc(N3CCCC3)cc2)cc1C	none
O=C(CSc1nnc(-c2ccc3c(c2)OCO3)o1)Nc1ncc(Cl)cc1Cl	none
O=C(NC12CC3CC(CC(C3)C1)C2)c1cccnc1Cl	none
COC(=O)c1ccc(NC(=O)CSc2nnc(COc3ccccc3)n2C)cc1	MEKK2mut PB1 HTS 24 | MEKK2wt confirm inactive | MEKK2mut confirm inactive | MEKK3 confirm inactive
COc1cccc(/C=N/NC(=O)CCCc2ccc(OC)c(C)c2)c1	MEKK3 PB1 HTS 156.0 | MEKK2wt confirm inactive | MEKK2mut confirm inactive | MEKK3 confirm inactive
CC1C(c2ccccc2)N(C)CCC12NC(=O)NC2=O (stereo unspecified)	MEKK3 PB1 HTS 4.0[inhibitor], MEKK2wt PB1 HTS 6.0[inhibitor] | MEKK2wt confirm inactive | MEKK2mut confirm inactive | MEKK3 confirm inactive
O=C(Nc1ccc(-c2csc(Nc3ccccc3)n2)cc1)c1cccc(C(F)(F)F)c1	none (no result: NS3 helicase inh, DNA FID counter)
CCn1cc([N+](=O)[O-])c(C(=O)N2N=C(c3ccc(Cl)c(Cl)c3)CC2c2ccccc2O)n1 (stereo unspecified)	none
CCCCNC(=S)Nc1ccccc1F	MEKK2mut PB1 HTS 25 | MEKK2wt confirm inactive | MEKK2mut confirm inactive | MEKK3 confirm inactive
CN(C)c1ccc(C(=O)NN2C(=O)c3ccccc3C2=O)cc1	MEKK3 PB1 HTS 132.0 | MEKK2wt confirm inactive | MEKK2mut confirm inactive | MEKK3 confirm inactive
COc1ccc(CC(=O)N2CCCC(CNC(=O)c3ccccc3Cl)C2)cc1 (stereo unspecified)	MEKK3 PB1 HTS 47[inhibitor] | MEKK2wt confirm inactive | MEKK2mut confirm inactive | MEKK3 confirm inactive
CCCCn1c(SCC(=O)NNC(=O)c2ccco2)nnc1-c1ccco1	none
OCCC1CN(C/C=C/c2ccco2)CCN1Cc1ccccc1 (stereo unspecified)	none
Oc1ccccc1-c1cc(-c2ccco2)[nH]n1	none
COc1ccc(CNC(=S)Nc2ccc3nc(N4CCN(C)CC4)cc(C)c3c2)cc1	MEKK2wt PB1 HTS 152 | MEKK2wt confirm inactive | MEKK2mut confirm inactive | MEKK3 confirm inactive
O=C(CN1CCC(NC(=O)Nc2ccccc2)CC1)Nc1ccccc1F	none
N#CC(C#N)=CC1=C2OC(c3ccccc3)=CC(c3ccccc3)=C2CCC1	MEKK3 PB1 HTS 74[inhibitor], MEKK2wt PB1 HTS 72[inhibitor] | MEKK2wt confirm inactive | MEKK2mut confirm inactive | MEKK3 confirm inactive
Cc1c(NC(=O)C(C)OC(=O)c2cc(Cl)ccc2O)c(=O)n(-c2ccccc2)n1C (stereo unspecified)	none
CCOC(=O)c1c(NC(C)=O)sc2c(O)c(Br)cc(Br)c12	MEKK3 PB1 HTS 132 | MEKK2wt confirm inactive | MEKK2mut confirm inactive | MEKK3 confirm inactive
COc1cccc(C2C3=C(CC(C)(C)CC3=O)OC(N)=C2[N+](=O)[O-])c1 (stereo unspecified)	none
Cc1c(CN2CCC(CO)(Cc3cccc(C(F)(F)F)c3)CC2)c2ccccc2n1C	T cruzi inh 56, MEKK2wt PB1 HTS 165 | MEKK2wt confirm inactive | MEKK2mut confirm inactive | MEKK3 confirm inactive
COc1ccc2nc(SCC(=O)NC3CCCC3)c(C)cc2c1	none
CCc1ccccc1NC(=O)CN(C)C(=O)Cn1ncc(Cl)c(Cl)c1=O	MEKK3 PB1 HTS 133.0 | MEKK2wt confirm inactive | MEKK2mut confirm inactive | MEKK3 confirm inactive
O=C(Nc1ccc(Cl)c(Cl)c1)c1ccncc1	none
O=C(NCC1CCCO1)C1CCCN1C(=O)NC1CCCCC1 (stereo unspecified)	none
COCCn1c(=O)c2c(nc3n2CC(C)CN3Cc2ccccc2)n(C)c1=O (stereo unspecified)	none
Cc1c(NC(=O)CN2C(=O)NC(C)(c3ccccc3)C2=O)c(=O)n(-c2ccccc2)n1C (stereo unspecified)	MEKK3 PB1 HTS 140 | MEKK2wt confirm inactive | MEKK2mut confirm inactive | MEKK3 confirm inactive
CC(Nc1cc(N2CCNCC2)ccc1[N+](=O)[O-])c1ccccc1 (stereo unspecified)	MEKK3 PB1 HTS 163.0 | MEKK2wt confirm inactive | MEKK2mut confirm inactive | MEKK3 confirm inactive
COc1cc2c(cc1OC)CN(C(=O)c1ccco1)CC2	MEKK3 PB1 HTS 143 | MEKK2wt confirm inactive | MEKK2mut confirm inactive | MEKK3 confirm inactive
CCCn1c(C)cc(-c2csc(N)n2)c1C	none
O=C(NN1C(=O)c2ccccc2C1=O)c1ccncc1	none
